Results collected from several papers.
Target: Casein kinase I isoform gamma-3 (CSNK1G3, Homo sapiens, UniProt Q9Y6M4)

SMILES	test	conditions	remaining binding [%]
COc1cnc(Nc2cccc(S(N)(=O)=O)c2)nc1N1CCN(c2ccccc2)C(=O)C1	binding, competition with immobilised ligand	1 µM	87
N#Cc1ccc(Nc2ccc3[nH]c(=O)[nH]c3c2)c(Cl)c1	cell-free assay, competition with immobilised ligand	1 µM	99
Cc1cnc(Nc2ccc(C(=O)N3CCC(N4CCCC4)CC3)cc2)nc1-c1cc2ccccc2s1	binding, competition with immobilised ligand	1 µM	100
CN(C)CC#Cc1ccc(OCCCc2sc(N3CCc4cccc(C(=O)Nc5nc6ccccc6s5)c4C3)nc2C(=O)O)c(F)c1	cell-free assay, competition with immobilised ligand	1 µM	100
FC(F)(F)Oc1cccc(-c2cnc3ccc(-c4ccncc4)nn23)c1	cell-free assay, competition with immobilised ligand	5 µM	84
O=C(NCCCN1CCOCC1)c1ccc(Nc2ncc(Cl)c(-c3ccc(Cl)s3)n2)cc1	binding, competition with immobilised ligand	1 µM	100
N[C@@H]1CCN(c2nccc(-c3cnn4ncccc34)n2)C1	binding	1 µM	100
O=C(NCCCN1CCOCC1)c1ccc(Nc2nccc(-c3cc4ccccc4s3)n2)cc1	binding, competition with immobilised ligand	1 µM	88
C[C@H]1CCN(c2nccc(-c3cnn4ncccc34)n2)C1	binding	1 µM	91
Cc1c(C(=O)O)cc(-c2ccc(C3CCNCC3)cc2)c2ccc(-c3ccc(C(F)(F)F)cc3)cc12	cell-free assay, competition with immobilised ligand	1 µM	100
CN(CCCC(F)(F)F)c1nccc(-c2cnn3ncccc23)n1	binding	1 µM	100
c1cncc(-c2cccc(Nc3nccc(NC4CCCCC4)n3)c2)c1	binding, competition with immobilised ligand	10 µM	100
CN(C)c1ncc(F)c(-c2cnn3ncccc23)n1	binding	1 µM	100
O=C(Nc1c[nH]nc1C(=O)NC1CCNCC1)c1cc(F)cc(F)c1	binding, competition with immobilised ligand	1 µM	98
Cc1nc(N2CC[C@@H](O)C2)ncc1-c1cc(C(F)(F)F)cc2[nH]ncc12	cell-free assay, competition with immobilised ligand	1 µM	74
CN(C)c1nccc(-c2cnn3ncccc23)n1	binding	1 µM	82
CCOCCn1cc(C(=O)Nc2ccc(-n3nc(-c4cccnc4)cc3C(F)(F)F)cn2)ccc1=O	cell-free assay, competition with immobilised ligand	1 µM	100
c1cnn2ncc(-c3ccnc(N4CCC45COC5)n3)c2c1	binding	1 µM	100
CNCc1ccccc1-c1csc([C@H](C)Nc2nc(C)nc3cc(OC)c(OC)cc23)c1	cell-free assay, competition with immobilised ligand	1 µM	93
CNC(=O)[C@@H]1CC[C@@H](n2c(-c3ccc4cnccc4c3)nc3ccc(C(=O)NCc4cccc(C(N)=O)c4)cc32)C1	binding, competition with immobilised ligand	1 µM	100
